The text below walks through data of ChEMBL document CHEMBL4342481, “Spiro-oxindole Piperidines and 3-(Azetidin-3-yl)-1H-benzimidazol-2-ones as mGlu2 Receptor PAMs” (ACS Med Chem Lett, 2020).

Data set [1] deals with CHO. Nature of the data set: Positive allosteric modulation of mGlu2 receptor in CHO cell membranes preincubated for 30 mins in presence of 4 uM glutamate followed by [35S]GTPgammaS addition and measured after 30 mins by scintillation counting analysis relative to control. To be noted: Cricetulus griseus. The method, boiled down: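 EMAX is the % response, given as the median of at least two experiments with standard deviation.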

The test system of data set [2] is CHO. In words: Positive allosteric modulation of mGlu2 receptor in CHO cell membranes at 1 uM preincubated for 30 mins in presence of 4 uM glutamate followed by [35S]GTPgammaS addition and measured after 30 mins by scintillation counting analysis. To be noted: Cricetulus griseus.
A short description of data set [3]: Stability in human liver microsomes assessed as percentage of compound metabolized at 5 uM after 15 mins. To be noted: for metabolised at 0.25 h, 5 µM: liver microsomes, read-out: Drug metabolism. It is filed as ADME, Microsome.
Data set [4] in a line: Stability in rat liver microsomes assessed as percentage of compound metabolized at 5 uM after 15 mins. As to conditions: for metabolised at 0.25 h, 5 µM: liver microsomes, read-out: Drug metabolism. It counts as ADME, Microsome.
A short description of data set [5]: Positive allosteric modulation of mGlu2 receptor in CHO cell membranes preincubated for 30 mins in presence of 4 uM glutamate followed by [35S]GTPgammaS addition and measured after 30 mins by scintillation counting analysis. Further details: species or system Cricetulus griseus. The method, boiled down:
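No absolute EC50 was given where the concentration–response curve reached no clear upper plateau.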

A short description of data set [6]: Brain to plasma permeability coefficient, Kp in Sprague-Dawley rat at 30 mg/kg, po after 2 hrs. It counts as ADME, organism-based. The method, boiled down:
(§1)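 Single oral dose to male Sprague–Dawley rats (n = 1), given as a suspension in 20% HP-β-CD at pH 7, at 10 or 30 mg/kg. Plasma (ng/mL) and brain (ng/g) levels were taken at 2 and 4 h. Kp is the brain/plasma partition coefficient at 2 h.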

Data set [7] in a line: Drug level in Sprague-Dawley rat plasma at 30 mg/kg, po after 2 hrs. It is filed as ADME, organism-based. The method, boiled down: as §1
The nature of data set [8]: Drug level in Sprague-Dawley rat plasma at 30 mg/kg, po after 4 hrs. It counts as ADME, organism-based. The method, boiled down: as §1
Data set [9] is described as follows: Drug concentration in Sprague-Dawley rat brain at 30 mg/kg, po after 2 hrs. To be noted: read-out: Drug uptake. It is filed as ADME, organism-based. The method, boiled down: as §1
A short description of data set [10]: Drug concentration in Sprague-Dawley rat brain at 30 mg/kg, po after 4 hrs. To be noted: read-out: Drug uptake. It is filed as ADME, organism-based. The method, boiled down:
as §1

The test system of data set [11] is MDR1. In words: Efflux ratio of permeability in pig LLC-PK1 cells transfected with MDR1. It counts as ADME, cell-based, Sus scrofa.
The test system of data set [12] is MDR1. In words: Permeability in pig LLC-PK1 cells transfected with MDR1 gene. To be noted: read-out: permeability. It is filed as ADME, cell-based, Sus scrofa.
Data set [13] in a line: Brain to plasma permeability coefficient, Kp in Sprague-Dawley rat at 10 mg/kg, po after 2 hrs. It counts as ADME, organism-based. The method, boiled down:
as §1

A short description of data set [14]: Drug level in Sprague-Dawley rat plasma at 10 mg/kg, po after 2 hrs. It is filed as ADME, organism-based. The method, boiled down: as §1
Data set [15] is described as follows: Drug level in Sprague-Dawley rat plasma at 10 mg/kg, po after 4 hrs. It is filed as ADME, organism-based. The method, boiled down: as §1
Data set [16] in a line: Drug concentration in Sprague-Dawley rat brain at 10 mg/kg, po after 2 hrs. As to conditions: read-out: Drug uptake. It is filed as ADME, organism-based. The method, boiled down:
as §1

Data set [17] in a line: Drug concentration in Sprague-Dawley rat brain at 10 mg/kg, po after 4 hrs. As to conditions: for concentration at 4 h: Sprague-Dawley, brain, read-out: Drug uptake. It counts as ADME, organism-based. The method, boiled down: as §1
Data set [18] has as its target Adenosine receptor A2b (Homo sapiens) (UniProt P29275). In words: Displacement of radioligand from human adenosine A2B receptor.
[19] abbreviates: microsomes, 0.25 h, 5 µM, BLD = below limit of detection.

Adenosine receptor A2b (Homo sapiens), sequence (P29275 whole entry, looked up): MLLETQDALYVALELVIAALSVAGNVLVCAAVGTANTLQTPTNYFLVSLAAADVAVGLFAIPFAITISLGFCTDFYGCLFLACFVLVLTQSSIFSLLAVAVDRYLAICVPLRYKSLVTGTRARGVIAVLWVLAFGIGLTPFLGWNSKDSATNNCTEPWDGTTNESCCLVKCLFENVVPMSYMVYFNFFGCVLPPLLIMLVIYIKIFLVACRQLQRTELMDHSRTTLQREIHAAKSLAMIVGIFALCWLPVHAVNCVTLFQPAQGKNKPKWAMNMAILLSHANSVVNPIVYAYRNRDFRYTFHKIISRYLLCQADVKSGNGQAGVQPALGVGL

With `O=C1Nc2ccc(F)cc2C12CCN(c1ccc(Cl)nn1)CC2`, the maximal effect (Emax) in data set [1] came to 184%. In addition, in data set [2], the Activity was found to be 31%. Further, the metabolised at 0.25 h, 5 µM in data set [3] was found to be 11%; in data set [4], 57%.

In the case of `CCOc1nc(N2CC(n3c(=O)[nH]c4cc(C(F)(F)F)ccc43)C2)ncc1Cl`, the concentration giving a half-maximal response (EC50) in [5] was 150 nM. The maximal effect (Emax) in data set [1] amounted to 220%. Also, the Drug metabolism result in data set [3] (setting [19]) and in data set [4] (setting [19]) was “Bld” in each case.

For `CCNc1cc(N2CC(n3c(=O)[nH]c4ccccc43)C2)ncc1Cl`, in data set [5], the EC50 is 120 nM. The Emax in data set [1] stood at 381%. The metabolised at 0.25 h, 5 µM in data set [3] was 27%; in data set [4], 88%.

For `FC(F)(F)c1cccc(C2CCN(c3ccc(Cl)nn3)CC2)c1`, the EC50 in data set [5] worked out at 2290 nM. The Emax in data set [1] amounted to 128%.

With `O=C1Nc2ccc(C3CC3)cc2C12CCN(c1ccc(Cl)nn1)CC2`, in data set [5], the 50% effective concentration (EC50) came to 630 nM. The Emax in data set [1] came out at 169%. In addition, the Activity in data set [2] was determined as 105%. Moreover, the metabolised at 0.25 h, 5 µM in data set [3] worked out at 45%; in data set [4], 100%.

Regarding `CCNc1cc(N2CC(n3c(=O)[nH]c4ccccc43)C2)nnc1Cl`, the Kp at 2 h in data set [6] amounted to 0.03. Besides, the EC50 in [5] was 280 nM. Also, in data set [1], the maximal effect (Emax) stood at 291%. Besides, the metabolised at 0.25 h, 5 µM came out at 0% in [3] and 23% in [4]. Moreover, the values for the concentration at 2 h in data set [7] and in [9] were 1480 ng/mL and 48 ng/g, respectively. The concentration at 4 h stood at 842 ng/mL in data set [8] and 31 ng/g in data set [10].

Turning to `Cc1ccc(N2CCC3(CC2)C(=O)Nc2ccc(Br)cc23)nn1`, the Emax in data set [1] is 228%. Further, in data set [2], the Activity worked out at 36%. Moreover, the figures for the metabolised at 0.25 h, 5 µM in data set [3] and in [4] were 17% and 69%, respectively.

On to `CCOc1ccc(N2CCC3(CC2)C(=O)Nc2ccc(Br)cc23)nn1`, for which the EC50 in data set [5] was above 10000 nM. In addition, the maximum response (Emax) in data set [1] amounted to 52%. In addition, the Activity in [2] stood at 5%. Moreover, the metabolised at 0.25 h, 5 µM in data set [3] is 7%; in data set [4], 31%.

Take `CCOc1cc(N2CC(n3c(=O)[nH]c4ccccc43)C2)ncc1Cl`: in data set [6], the Kp at 2 h was determined as 0.36. Further, the concentration for a half-maximal effect (EC50) in data set [5] was 270 nM. In addition, the maximal response (Emax) in [1] amounted to 259%. Besides, the figures for the metabolised at 0.25 h, 5 µM in [3] and in [4] were 15% and 46%, respectively. The concentration at 2 h was 5770 ng/mL in data set [7] and 2050 ng/g in data set [9]. For the same compound, the concentration at 4 h was 5780 ng/mL in data set [8] and 2370 ng/g in [10]. The efflux ratio in data set [11] was found to be 1.18. In addition, the Papp in data set [12] turned out to be 13 ×10⁻⁶ cm/s.

`CCOc1cc(N2CC(n3c(=O)[nH]c4cc(C(F)(F)F)ccc43)C2)ncc1Cl` returned a Kp at 2 h in [6] of 0.14. Besides, the EC50 in data set [5] is 80 nM. In addition, the maximal effect (Emax) in [1] was determined as 218%. Moreover, the metabolised at 0.25 h, 5 µM in [3] was 4%; in data set [4], 12%. Further, the concentration at 2 h in [7] amounted to 2660 ng/mL; in [9] it was 371 ng/g. For the same compound, the results for the concentration at 4 h in data set [8] and in data set [10] were 5090 ng/mL and 996 ng/g, respectively. Moreover, the efflux ratio in [11] stood at 1.24. In [12], the Papp was found to be 9 ×10⁻⁶ cm/s.

As for `CCNc1cc(N2CCC3(CC2)C(=O)Nc2ccc(Br)cc23)nnc1Cl`, the half-maximal effective concentration (EC50) in data set [5] came out at 240 nM. Moreover, the Emax in data set [1] was determined as 394%. The Activity in data set [2] is 263%. The metabolised at 0.25 h, 5 µM came to 8% in data set [3] and 65% in data set [4].

In the case of `O=C1Nc2ccc(Cl)cc2C12CCN(c1ccc(Cl)nn1)CC2`, the EC50 in [5] is 1000 nM. For the same compound, the Emax in data set [1] is 187%. Besides, the Activity in data set [2] worked out at 80%. In addition, the metabolised at 0.25 h, 5 µM was 8% in [3] and 76% in data set [4].

As to `CCNc1cc(N2CC(n3c(=O)[nH]c4ccc(Br)cc43)C2)nnc1Cl`, the partition ratio (Kp) at 2 h in [13] worked out at 0.07. Moreover, in [5], the EC50 came to 230 nM. For the same compound, the Emax in data set [1] stood at 241%. For the same compound, the metabolised at 0.25 h, 5 µM in data set [3] was found to be 9%; in data set [4], 26%. Also, the concentration at 2 h in data set [14] stood at 254 ng/mL; in data set [16], 18 ng/g. Also, the concentration at 4 h was 416 ng/mL in data set [15] and 18 ng/g in data set [17].

Turning to `CC(C)(C)OC(=O)N1CCC2(CC1)C(=O)Nc1ccc(Br)cc12`, the half-maximal effective concentration (EC50) in [5] was determined as 10000 nM. In data set [1], the Emax came to 120%.

With `O=C1Nc2cc(Br)ccc2C12CCN(c1ccc(Cl)nn1)CC2`, in data set [1], the maximum response (Emax) turned out to be 183%. In addition, the Activity in [2] stood at 76%.

`O=C1Nc2ccc(Br)cc2C12CCN(c1ccc(Cl)nn1)CC2`: the concentration for a half-maximal effect (EC50) in [5] came to 1020 nM. For the same compound, the Emax in data set [1] was found to be 232%. Further, the Activity in [2] came out at 100%. The metabolised at 0.25 h, 5 µM was determined as 8% in [3] and 25% in [4].

Consider `O=C1Nc2ccc(Br)cc2C12CCN(c1ccc(C(F)(F)F)nn1)CC2`, for which the EC50 in data set [5] came out at 400 nM. For the same compound, in data set [1], the Emax amounted to 53%. For the same compound, in data set [2], the Activity was determined as 46%. Moreover, the metabolised at 0.25 h, 5 µM in data set [3] is 4%; in [4] it was 20%.

On to `O=C1Nc2cccc(Br)c2C12CCN(c1ccc(Cl)nn1)CC2`, for which, in data set [1], the maximal effect (Emax) worked out at 108%. The Activity in [2] is 31%.

`O=C1Nc2c(Br)cccc2C12CCN(c1ccc(Cl)nn1)CC2`: the EC50 in data set [5] was determined as 3090 nM. Moreover, in [1], the Emax was found to be 65%. Besides, the Activity in data set [2] is 9%.

Take `O=C1Nc2ccc(Br)cc2C12CCN(c1cccnn1)CC2`: the maximum response (Emax) in data set [1] stood at 141%. Further, the Activity in data set [2] turned out to be 7%.

Regarding `CCOc1cc(N2CCC3(CC2)C(=O)Nc2ccc(Br)cc23)nnc1C(F)(F)F`, the concentration ratio (Kp) at 2 h in data set [13] came to 1.4. The 50% effective concentration (EC50) in data set [5] is 130 nM. Moreover, the Emax in data set [1] is 216%. In addition, the Activity in data set [2] is 160%. For the same compound, the results for the metabolised at 0.25 h, 5 µM in data set [3] and in data set [4] were 9% and 43%, respectively. Besides, the concentration at 2 h in data set [14] came out at 260 ng/mL; in data set [16], 310 ng/g. Further, the concentration at 4 h is 220 ng/mL in data set [15] and 290 ng/g in data set [17]. The compound also registered a concentration for half-maximal inhibition (IC50) in data set [18] of 790 nM.

In data set [13], `CCOc1cc(N2CCC3(CC2)C(=O)Nc2ccc(Br)cc23)nnc1Cl` showed a Kp at 2 h of 0.37. Moreover, the EC50 in data set [5] stood at 210 nM. Besides, the maximal effect (Emax) in [1] stood at 380%. Moreover, the Activity in data set [2] was determined as 203%. In addition, the metabolised at 0.25 h, 5 µM in data set [3] is 11%; in [4] it was 58%. Further, the concentration at 2 h in [14] was found to be 49 ng/mL; in data set [16], 18 ng/g. In addition, in data set [15], the concentration at 4 h turned out to be 17 ng/mL. Further, in data set [17] (in vivo, 4 h, BLD = below limit of detection), the Drug uptake entry is reported as “Bld”.

Regarding `O=C1Nc2ccccc2C12CCN(c1ccc(Cl)nn1)CC2`, the Emax in data set [1] is 217%. For the same compound, in data set [2], the Activity worked out at 24%. Besides, the metabolised at 0.25 h, 5 µM stood at 45% in data set [3] and 95% in data set [4].
